Assay results from ChEMBL document CHEMBL2040727, “Substituted thiazoles VI. Synthesis and antitumor activity of new 2-acetamido- and 2 or 3-propanamido-thiazole analogs” (2012).

Tests used:
Format in all cases: functional
[1] = system: HL-60(TB); assay: Growth inhibition of human HL-60(TB) cells at 10 uM after 48 hrs by coulter counter analysis; details: HL-60, 48 h, read-out: GI
Procedure, shortened: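 Cells grown in RPMI 1640 with 10% FBS. Compound was dissolved in DMSO and diluted in PBS (under 1% DMSO final), then added in duplicate wells to culture at 6 × 10⁴ cells/ml. PBS/DMSO vehicle controls were included. Incubated at 37 °C, humidified 5% CO₂, for 48 h. Cells were diluted 10-fold in saline and Coulter-counted. Single-dose NCI-60 screen, read as percent growth inhibition.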

[2] = system: MOLT-4; assay: Growth inhibition of human MOLT4 cells at 10 uM after 48 hrs by coulter counter analysis; details: MOLT-4, 48 h, read-out: GI
Procedure, shortened: (§1)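 Single-dose NCI 60-line panel screen of test compounds. Cells grown in RPMI 1640 with 10% FBS. Compounds dissolved in DMSO, then diluted in phosphate buffer saline (final DMSO below 1%). Wells run in duplicate at 6 × 10⁴ cells/ml. Controls held PBS and DMSO at matching dilutions. Incubation 48 h at 37 °C under humidified 5% CO2. Cells diluted tenfold in saline and counted by Coulter counter. Percent growth inhibition taken from mean-graph of treated-cell growth.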

[3] = system: NCI-H522; assay: Growth inhibition of human NCI-H522 cells at 10 uM after 48 hrs by coulter counter analysis; details: NCI-H522, 48 h, read-out: GI; procedure, shortened: as §1
[4] = system: COLO 205; assay: Growth inhibition of human COLO205 cells at 10 uM after 48 hrs by coulter counter analysis; details: COLO 205, 48 h, read-out: GI; procedure, shortened: as §1
[5] = system: HCC 2998; assay: Growth inhibition of human HCC2998 cells at 10 uM after 48 hrs by coulter counter analysis; details: HCC 2998, 48 h, read-out: GI; procedure, shortened: as §1
[6] = system: HCT-15; assay: Growth inhibition of human HCT15 cells at 10 uM after 48 hrs by coulter counter analysis; details: HCT-15, 48 h, read-out: GI; procedure, shortened: as §1
[7] = system: SF-268; assay: Growth inhibition of human SF268 cells at 10 uM after 48 hrs by coulter counter analysis; details: SF-268, 48 h, read-out: GI; procedure, shortened: as §1
[8] = system: SF-539; assay: Growth inhibition of human SF539 cells at 10 uM after 48 hrs by coulter counter analysis; details: SF-539, 48 h, read-out: GI; procedure, shortened: as §1
[9] = system: SNB-19; assay: Growth inhibition of human SNB19 cells at 10 uM after 48 hrs by coulter counter analysis; details: SNB-19, 48 h, read-out: GI; procedure, shortened: as §1
[10] = system: LOX IMVI; assay: Growth inhibition of human LOXIMVI cells at 10 uM after 48 hrs by coulter counter analysis; details: read-out: GI; procedure, shortened: as §1
[11] = system: Malme-3M; assay: Growth inhibition of human MALME-3M cells at 10 uM after 48 hrs by coulter counter analysis; details: read-out: GI; procedure, shortened: as §1
[12] = system: M14; assay: Growth inhibition of human M14 cells at 10 uM after 48 hrs by coulter counter analysis; details: M14, 48 h, read-out: GI; procedure, shortened: as §1
[13] = system: MDA-MB-435; assay: Growth inhibition of human MDA-MB-435 cells at 10 uM after 48 hrs by coulter counter analysis; details: MDA-MB-435, 48 h, read-out: GI; procedure, shortened: as §1
[14] = system: SK-MEL-2; assay: Growth inhibition of human SK-MEL-2 cells at 10 uM after 48 hrs by coulter counter analysis; details: SK-MEL-2, 48 h, read-out: GI; procedure, shortened: as §1
[15] = system: UACC-62; assay: Growth inhibition of human UACC62 cells at 10 uM after 48 hrs by coulter counter analysis; details: UACC-62, 48 h, read-out: GI
Procedure, shortened: (§2)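 Single-dose screen in the NCI 60 cell line panel. Cells grown in RPMI 1640 with 10% FBS. Compounds dissolved in DMSO and diluted in phosphate buffered saline, final DMSO under 1%. Duplicate wells seeded from culture at 6 × 10⁴ cells/ml. Incubated 48 h at 37 °C, humidified, 5% CO2. Cells diluted tenfold in saline and Coulter-counted. Percent growth inhibition computed against PBS/DMSO controls.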

[16] = system: IGROV-1; assay: Growth inhibition of human IGROV1 cells at 10 uM after 48 hrs by coulter counter analysis; details: IGROV-1, 48 h, read-out: GI; procedure, shortened: as §1
[17] = system: OVCAR-4; assay: Growth inhibition of human OVCAR4 cells at 10 uM after 48 hrs by coulter counter analysis; details: OVCAR-4, 48 h, read-out: GI; procedure, shortened: as §1
[18] = system: A498; assay: Growth inhibition of human A498 cells at 10 uM after 48 hrs by coulter counter analysis; details: A498, 48 h, read-out: GI; procedure, shortened: as §1
[19] = system: RXF 393; assay: Growth inhibition of human RXF393 cells at 10 uM after 48 hrs by coulter counter analysis; details: RXF 393, 48 h, read-out: GI; procedure, shortened: as §1
[20] = system: MCF7; assay: Growth inhibition of human MCF7 cells at 10 uM after 48 hrs by coulter counter analysis; details: MCF7, 48 h, read-out: GI; procedure, shortened: as §1
[21] = Growth inhibition of human Hs 578T cells at 10 uM after 48 hrs by coulter counter analysis; details: read-out: GI; procedure, shortened: as §1
[22] = system: SK-OV-3; assay: Growth inhibition of human SKOV3 cells at 10 uM after 48 hrs by coulter counter analysis; details: SK-OV-3, 48 h, read-out: GI; procedure, shortened: as §1
[23] = system: TK-10; assay: Growth inhibition of human TK10 cells at 10 uM after 48 hrs by coulter counter analysis; details: TK-10, 48 h, read-out: GI; procedure, shortened: as §2
[24] = system: UACC-257; assay: Growth inhibition of human UACC257 cells at 10 uM after 48 hrs by coulter counter analysis; details: UACC-257, 48 h, read-out: GI; procedure, shortened: as §2

Measured: inhibition of growth at 10 µM

CCOC(=O)c1sc(NC(=O)C(C)N2CCOCC2)nc1C (stereo not drawn)
< 10%: all assays above

CCOC(=O)c1sc(NC(=O)C(C)N2CCN(C)CC2)nc1C (stereo not drawn)
< 10%: all assays above
